Experimental findings from ChEMBL document CHEMBL1156731, “Antifungal activity of synthetic di(hetero)arylamines based on the benzo[b]thiophene moiety” (2008) are described below.

In brackets after ≈: the same amount, converted by molar mass. Activity calls are given as the source filed them. No cut-off for these calls is given here.

The test system of experiment [1] is Aspergillus fumigatus. Briefly: Antifungal activity against Aspergillus fumigatus ATCC 46645 assessed as red fluorescence stained with PI by flow cytometry. The class given is functional. The gist of the method:
(§1)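 Conidia from 4–7-day SDA cultures suspended in water with 0.01% Tween 80 at (2.0 ± 0.2) × 10^6 CFU/mL. Exposed to twofold dilutions 256 to one µg/mL at 35 °C, water bath with agitation, 3, 4 and 24 h. FUN-1 0.5 µM (20 min, 35 °C, FL2) or PI 1 µg/mL (1 h, 35 °C, FL3); ≥7500 events; positive-cell marker set at ≤5% of drug-free controls.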

Experiment [2] deals with Candida albicans. Briefly: Antifungal activity against Candida albicans ATCC 10231 assessed as red fluorescence stained with PI by flow cytometry. The class given is functional. The gist of the method:
(§2)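 Overnight SDA cells suspended in RPMI 1640 at (2.0 ± 0.2) × 10^6 CFU/mL. Twofold dilutions 256 to one µg/mL applied at 35 °C, humid, no agitation, 2, 4 and 24 h. Washed; FUN-1 0.5 µM in PBS/2% glucose (20 min, 35 °C, FL2) or PI 1 µg/mL with 0.125% deoxycholate (~10 min, room temperature, FL3). ≥7500 events; marker included ≤5% of drug-free control cells.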

Experiment [3] relates to Aspergillus fumigatus. Briefly: Antifungal activity against Aspergillus fumigatus ATCC 46645 after 3 days by broth macrodilution method. The class given is functional. The conditions noted are these: ATCC 46645, 72 h. In short, it runs like this: (§3)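 Aspergillus inoculum from 3-day SDA subcultures at 30 °C; conidial suspension in 0.85% saline, diluted in RPMI 1640 (L-glutamine, no bicarbonate, 0.165 M MOPS, pH 7.0) to 1-2 × 10^4 CFU/mL. Twofold dilutions 200-0.8 µg/mL from DMSO stock (final DMSO ≤2%); macrodilution per CLSI M38-A, 30 °C, 3 days. MIC = lowest concentration giving 80% turbidity reduction vs drug-free control; MFC by subculture on SDA. Three independent experiments in duplicate.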

In experiment [4] the test system is Aspergillus fumigatus. The experiment is described as follows: Antifungal activity against Aspergillus fumigatus ATCC 46645 assessed as red fluorescence stained with FUN1 by flow cytometry. The experiment is classed as functional, organism-based. The gist of the method: as §1
In the next experiment the test system is Aspergillus flavus. The experiment is described as follows: Antifungal activity against Aspergillus flavus F44 after 3 days by broth macrodilution method. The experiment is classed as functional. To be noted: 72 h. The gist of the method:
as §3

The subject of experiment [5] is Candida albicans. Briefly: Antifungal activity against Candida albicans ATCC 10231 assessed as red fluorescence stained with FUN1 by flow cytometry. The experiment is classed as functional. The gist of the method:
as §2

The next experiment has as its system Aspergillus niger. Briefly: Antifungal activity against Aspergillus niger ATCC 16404 after 3 days by broth macrodilution method. The experiment is classed as functional. The conditions noted are these: ATCC 16404, 72 h. The gist of the method: as §3
The next experiment has as its system Trichophyton rubrum. Briefly: Antifungal activity against Trichophyton rubrum FF5 after 5 days by broth macrodilution method. To be noted: 120 h. The class given is functional. The gist of the method: (§4)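 Dermatophytes grown 5 days on SDA at 30 °C, subcultured. Conidial suspensions in saline were adjusted in MOPS-buffered RPMI 1640 (pH 7.0) to 1-2 × 10^4 CFU/mL. Macrodilution adapted from CLSI M38-A with 200-0.8 µg/mL twofold dilutions (DMSO ≤2%), incubated at 30 °C for 5 days. MIC at 80% turbidity reduction vs control; MFC by SDA subculture at 30 °C. Triplicate experiments in duplicate.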

The subject of experiment [6] is Candida albicans. The experiment is described as follows: Inhibition of germ tube formation in Candida albicans ATCC 10231 after 3 hrs by hemocytometer. The experiment is classed as functional, organism-based. In short, it runs like this:
(§5)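 Overnight SDA cultures (37 °C) were suspended in NYP medium (N-acetylglucosamine 10^-3 mol/L, YNB 3.35 g/L, proline 10^-3 mol/L, NaCl 4.5 g/L, pH 6.7) at (1.0 ± 0.2) × 10^6 CFU/mL. Compound added at 1/2, 1/4 and 1/8 MIC (1% DMSO final), 3 h at 37 °C. 100 cells counted by hemocytometer; germ tube at least blastospore diameter, pseudohyphae excluded. Mean ± SD, three experiments.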

The test system of experiment [7] is Candida albicans. The experiment is described as follows: Antifungal activity against Candida albicans D5 after 48 hrs by broth macrodilution method. The class given is functional. The gist of the method: (§6)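 Yeasts grown 1 day on SDA at 37 °C, subcultured, suspended in saline and diluted in MOPS-buffered RPMI 1640 (pH 7.0) to 1-2 × 10^3 CFU/mL. Broth macrodilution per CLSI M27-A2, twofold dilutions 200-0.8 µg/mL (DMSO ≤2% final), aerobic, 37 °C, 48 h. MIC = 80% turbidity reduction vs drug-free control; MFC from SDA subculture at 37 °C. Three independent experiments in duplicate.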

Experiment [8] concerns Candida albicans. The experiment is described as follows: Inhibition of germ tube formation in Candida albicans D5 after 3 hrs by hemocytometer. The class given is functional, organism-based. The gist of the method:
as §5

The next experiment concerns Nannizzia gypsea. The experiment is described as follows: Antifungal activity against Microsporum gypseum FF3 after 5 days by broth macrodilution method. To be noted: 120 h. The experiment is classed as functional. The gist of the method: as §4
The next experiment deals with Nakaseomyces glabratus. The experiment is described as follows: Antifungal activity against Candida glabrata D10R after 48 hrs by broth macrodilution method. The class given is functional. In short, it runs like this:
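Broth macrodilution per CLSI M27-A2 (minor modifications). Inoculum 1-2 × 10^3 CFU/mL in RPMI 1640 with L-glutamine, MOPS-buffered 0.165 M, pH 7.0. Twofold dilutions 200-0.8 µg/mL from DMSO stock (final DMSO ≤2%). Aerobic, 37 °C, 48 h. MIC = lowest concentration giving 80% turbidity reduction versus drug-free control. Three independent experiments in duplicate.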

For a further experiment, the system named is Pichia kudriavzevii. Briefly: Antifungal activity against Candida krusei ATCC 6258 after 48 hrs by broth macrodilution method. To be noted: ATCC 6258, 48 h. The class given is functional. In short, it runs like this:
as §6

A further experiment concerns Candida tropicalis. Briefly: Antifungal activity against Candida tropicalis ATCC 13803 after 48 hrs by broth macrodilution method. The conditions noted are these: ATCC 13803, 48 h. The experiment is classed as functional. In short, it runs like this:
as §6

Experiment [9] concerns Candida albicans. Briefly: Antifungal activity against Candida albicans ATCC 10231 after 48 hrs by broth macrodilution method. The experiment is classed as functional. To be noted: ATCC 10231, 48 h. The gist of the method: as §6
The test system of experiment [10] is Trichophyton mentagrophytes. Briefly: Antifungal activity against Trichophyton mentagrophytes FF7 after 5 days by broth macrodilution method. The experiment is classed as functional. The conditions noted are these: 120 h. The gist of the method: as §4
Experiment [11] relates to Candida albicans. Briefly: Inhibition of germ tube formation in Candida albicans M1 after 3 hrs by hemocytometer. The class given is functional, organism-based. The gist of the method: as §5
A further experiment deals with Microsporum canis. The experiment is described as follows: Antifungal activity against Microsporum canis FF1 after 5 days by broth macrodilution method. The experiment is classed as functional. The conditions noted are these: 120 h. The gist of the method: as §4
For a further experiment, the system named is Epidermophyton floccosum. Briefly: Antifungal activity against Epidermophyton floccosum FF9 after 5 days by broth macrodilution method. The class given is functional. To be noted: 120 h. In short, it runs like this: as §4

Take `C[C@@H]1[C@H](O)[C@@H](C)/C=C/C=C/C=C/C=C/C=C/C=C/C=C/[C@H](O[C@@H]2O[C@H](C)[C@@H](O)[C@H](N)[C@@H]2O)C[C@@H]2O[C@](O)(C[C@@H](O)C[C@@H](O)[C@H](O)CC[C@@H](O)C[C@@H](O)CC(=O)O[C@H]1C)C[C@H](O)[C@H]2C(=O)O` [AMPHOTERICIN B]: the Activity with Aspergillus fumigatus [1] was 40%; with Candida albicans [2], 40%; with Candida albicans [5], 60%. Besides, the MFC was determined as 4 µg/mL (≈ 4.33 µM) against Aspergillus fumigatus [3], 8 µg/mL (≈ 8.66 µM) in the experiment with Aspergillus flavus and 4 µg/mL (≈ 4.33 µM) in the experiment with Aspergillus niger. For the same compound, the minimal inhibitory concentration (MIC) in the experiment on Aspergillus fumigatus [3] amounted to 2 µg/mL (≈ 2.16 µM); in the experiment on Aspergillus flavus, 2 µg/mL (≈ 2.16 µM); against Aspergillus niger, 1 µg/mL (≈ 1.08 µM). Besides, the outcome with Aspergillus fumigatus [4] was Active.
Consider `c1cncc(Nc2csc3ccccc23)c1`, for which the MFC with Trichophyton rubrum was 12.5 µg/mL (≈ 55.2 µM); in the experiment with Candida albicans [7], > 50 µg/mL; against Nannizzia gypsea it was > 12.5 µg/mL; in the experiment on Aspergillus fumigatus [3], > 50 µg/mL; in the experiment with Nakaseomyces glabratus, > 50 µg/mL; against Pichia kudriavzevii it was > 100 µg/mL. Also, the minimum fungicidal concentration (MFC) in the experiment on Candida tropicalis is > 100 µg/mL; against Candida albicans [9], 100 µg/mL (≈ 442 µM); against Aspergillus flavus it was 100 µg/mL (≈ 442 µM); in experiment [10] it was > 12.5 µg/mL; with Microsporum canis it was > 12.5 µg/mL; with Epidermophyton floccosum, > 12.5 µg/mL. Moreover, in the experiment with Aspergillus niger, the MFC was > 100 µg/mL. Also, the minimum inhibitory concentration (MIC) came out at 3.13 µg/mL (≈ 13.8 µM) against Trichophyton rubrum; 50 µg/mL (≈ 221 µM) against Candida albicans [7]; 12.5 µg/mL (≈ 55.2 µM) with Nannizzia gypsea; 25 µg/mL (≈ 110 µM) against Aspergillus fumigatus [3]; 50 µg/mL (≈ 221 µM) against Nakaseomyces glabratus; 100 µg/mL (≈ 442 µM) in the experiment with Pichia kudriavzevii. Also, the MIC with Candida tropicalis came out at 100 µg/mL (≈ 442 µM); in the experiment on Candida albicans [9], 50 µg/mL (≈ 221 µM); with Aspergillus flavus, 50 µg/mL (≈ 221 µM); in experiment [10], 12.5 µg/mL (≈ 55.2 µM); in the experiment on Microsporum canis, 12.5 µg/mL (≈ 55.2 µM); against Epidermophyton floccosum, 12.5 µg/mL (≈ 55.2 µM). Moreover, the minimum inhibitory concentration (MIC) in the experiment on Aspergillus niger came out at 50 µg/mL (≈ 221 µM). In addition, the result in the experiment with Candida albicans [6], with Candida albicans [8], in the experiment with Aspergillus fumigatus [4] and with Candida albicans [11] was Active. Further, the Activity with Aspergillus fumigatus [1] came out at 40%; in the experiment with Candida albicans [2], 40%; in the experiment on Candida albicans [5], 60%.
For the compound `CCOC(=O)c1sc2ccccc2c1Nc1ccc(O)cc1O`, the minimum fungicidal concentration (MFC) against Trichophyton rubrum is 25 µg/mL (≈ 75.9 µM); in the experiment with Candida albicans [7] it was > 50 µg/mL; in the experiment on Nannizzia gypsea it was 25 µg/mL (≈ 75.9 µM); with Aspergillus fumigatus [3], > 100 µg/mL; in the experiment on Nakaseomyces glabratus, > 50 µg/mL; against Pichia kudriavzevii, > 50 µg/mL. The MFC against Candida tropicalis is > 50 µg/mL; in the experiment with Candida albicans [9], > 200 µg/mL; against Aspergillus flavus, > 100 µg/mL; in [10], 25 µg/mL (≈ 75.9 µM); against Microsporum canis, 12.5 µg/mL (≈ 38 µM); against Epidermophyton floccosum, 12.5 µg/mL (≈ 38 µM). The MFC in the experiment with Aspergillus niger is > 100 µg/mL. In addition, the MIC is 12.5 µg/mL (≈ 38 µM) with Trichophyton rubrum; 25 µg/mL (≈ 75.9 µM) in the experiment on Candida albicans [7]; 12.5 µg/mL (≈ 38 µM) against Nannizzia gypsea; > 100 µg/mL in the experiment on Aspergillus fumigatus [3]; 25 µg/mL (≈ 75.9 µM) against Nakaseomyces glabratus; 25 µg/mL (≈ 75.9 µM) in the experiment with Pichia kudriavzevii. The MIC against Candida tropicalis was 50 µg/mL (≈ 152 µM); in the experiment on Candida albicans [9] it was 25 µg/mL (≈ 75.9 µM); in the experiment with Aspergillus flavus it was > 100 µg/mL; in experiment [10] it was 12.5 µg/mL (≈ 38 µM); with Microsporum canis it was 12.5 µg/mL (≈ 38 µM); against Epidermophyton floccosum, 6.25 µg/mL (≈ 19 µM). Also, the minimum inhibitory concentration (MIC) with Aspergillus niger is > 100 µg/mL. The outcome with Candida albicans [6], in the experiment on Candida albicans [8] and in the experiment on Candida albicans [11] was Active.
